A selection: hits, their analogues and other compounds. The true share with any hit is near 5.9%.
IDH1 R132H inh = IDH1 R132H (human) inhibition | O75874 | IDH1 R132H reductase, diaphorase/resazurin fluorescence, 60 min | inhibition, % at 10 µM | 70,000 tested, 0.18% active | AID 624101; in the data active = inhibition above about 34%; inconclusive = no clear call, values can overlap the other calls; inactive = below about 11%;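 also: 0% = DMSO and 100% = no enzyme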
T cruzi growth-1 = blocks T. cruzi growth in NIH3T3 culture | T. cruzi beta-gal in NIH3T3, GalScreen luminescence, 90 h | inhibition, % at 8.34 µM | 77,000 tested, 5.9% active;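 active = mean inhibition above about 93%, with at least 55% of replicates each passing it, limit read from the data, passing the limit was not always enough; inconclusive = only one of those two conditions holds; inactive = neither condition holds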
KDM4C inh = inhibitors of human demethylase GASC-1 KDM4C. Q9H3R0. GST-KDM4C 2-372, H3K9me3 peptide, LANCE TR-FRET. inhibition, % at 12.5 µM. 96,000 tested, 0.15% active. AID 720574;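 active = mean replicate inhibition above about 25%, with at least 55% of replicates also reaching it, limit read from the data, passing the limit was not always enough; inconclusive = only one of those two conditions met; inactive = neither condition met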
Target sequence (Q9H3R0 2-372 limits assumed): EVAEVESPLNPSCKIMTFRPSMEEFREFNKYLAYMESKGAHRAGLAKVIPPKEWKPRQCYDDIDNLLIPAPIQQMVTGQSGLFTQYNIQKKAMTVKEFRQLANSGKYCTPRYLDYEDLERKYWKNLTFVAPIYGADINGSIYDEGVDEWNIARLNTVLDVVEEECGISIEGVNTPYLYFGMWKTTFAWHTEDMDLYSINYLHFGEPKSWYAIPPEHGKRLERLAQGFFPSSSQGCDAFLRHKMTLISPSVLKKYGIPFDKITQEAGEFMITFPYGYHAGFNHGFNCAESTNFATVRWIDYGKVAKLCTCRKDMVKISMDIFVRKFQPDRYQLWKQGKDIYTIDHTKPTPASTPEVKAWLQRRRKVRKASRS
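Assay system: GST-GASC-1 enzyme fragment 2-372 | Amount: 10 nM enzyme | Medium: HEPES buffer, pH 7.5, plus ascorbate | Reagent: H3K9me3 peptide substrate, Fe(II), 2-oxoglutarate | Doses: Single-point compound screen | Incubation: 30 min demethylation and 1 h detection at room temperature | Measured by: LANCE TR-FRET, excitation 340 nm, emissions 618 and 671 nm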
Pf Dd2 growth = blocks growth of Plasmodium falciparum Dd2 parasites. P. falciparum Dd2 growth, SYBR Green, 72 h; stronger effect = lower value. activity change, % at 10 µM. 94,000 tested, 2.3% active. AID 1159554; in the data active = activity change below about -80%; inconclusive = no clear call, values can overlap the other calls
T cruzi growth-2 = blocks T. cruzi growth in NIH3T3 host cells | inhibition, % at 8.35 µM | 5,600 tested, 72% active | shares compounds with T cruzi growth-1 | T. cruzi beta-gal in NIH3T3, GalScreen luminescence, 90 h;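 active = mean replicate inhibition above about 95% and at least 55% of replicates individually reaching it, limit read from the data; inconclusive = only one of the two criteria is met; inactive = neither criterion is met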
T cruzi growth-3 = inhibitors of T. cruzi proliferation; shares compounds with T cruzi growth-1; T. cruzi beta-gal in NIH3T3, GalScreen luminescence, 90 h; inhibition, % at 2.09 µM; 5,600 tested, 21% active;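 active = mean inhibition above about 95%, with at least 55% of replicates also reaching it, limit read from the data; inconclusive = meets just one of the two conditions; inactive = meets neither condition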;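 also: plate controls were neutral control median for no effect and positive control median for full effect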
3T3 cytotox = cytotoxicity in mouse NIH/3T3 fibroblasts. shares compounds with T cruzi growth-1. 5,600 tested, 14% active. NIH/3T3 viability, CellTiter-Glo ATP luminescence, 90 h. AID 651742. cytotoxicity (signal decrease), % at 8.35 µM;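 active = mean signal decrease across replicates above about 35% based on untreated-well scatter, with enough replicates individually passing, limit read from the data; inconclusive = no rule stated though some were filed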;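 also: 0% = median of neutral control wells and 100% = median of positive control wells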
NIH3T3 tox 2 = cytotoxicity in mouse NIH/3T3 fibroblasts; shares compounds with T cruzi growth-1; NIH/3T3 viability, CellTiter-Glo ATP luminescence, 90 h; inhibition, % at 24.9 µM; 5,600 tested, 56% active;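 active = mean loss of cell viability signal at or above a set limit, and enough replicates individually reaching it; inconclusive = meets only the mean limit or only the replicate share; inactive = meets neither condition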;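 also: 0% = median of neutral control wells and 100% = median of positive control wells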
Numbers without * were called inactive; u = inconclusive; x = no result shown; ! = a repeat was not active.

SMILES	IDH1 R132H inh	T cruzi growth-1	KDM4C inh	Pf Dd2 growth	T cruzi growth-2	T cruzi growth-3	3T3 cytotox	NIH3T3 tox 2
COCC(=O)N1CC[C@H]2[C@H](CO)Nc3ccc(-c4ccc(C#N)cc4)cc3[C@H]21	x	74	-4	-22	x	x	x	x
C[C@H](CO)N1C[C@H](C)[C@@H](CN(C)Cc2cncnc2)Oc2cc(/C=C/c3ccccc3)ccc2S1(=O)=O	0	121*	-4	-52	98*	102*	41*	81*
C[C@H]1CN([C@@H](C)CO)S(=O)(=O)c2ccc(C#Cc3ccc(F)cc3)cc2O[C@@H]1CN(C)S(C)(=O)=O	-2	122*	-2	-10	102*	65	u	87*
C[C@@H]1CN([C@H](C)CO)C(=O)c2cc(NC(=O)Nc3ccc(C(F)(F)F)cc3)ccc2O[C@@H](C)CCCCO[C@@H]1CN(C)C(=O)c1ccccc1	x	72	0	-68	x	x	x	x
CC(C)(O)C#Cc1ccc([C@@H]2[C@@H](CO)N3CCCCN(C(=O)c4cccc(F)c4)C[C@H]23)cc1	x	120*	2	16	93	-4	-7	19
C/C=C/c1ccc2c(c1)O[C@@H](CN(C)CCC)[C@@H](C)CN([C@@H](C)CO)S2(=O)=O	-3	39	0	-22	x	x	x	x
C[C@@H]1CN([C@H](C)CO)C(=O)c2cc(NS(=O)(=O)c3cccs3)ccc2O[C@H]1CN(C)Cc1ccc(C(=O)Nc2ccccc2N)cc1	0	92	-1	-46	x	x	x	x
C[C@@H]1CN([C@H](C)CO)S(=O)(=O)c2ccc(-c3ccc(F)cc3)cc2O[C@@H]1CN(C)C(=O)Nc1ccccc1F	x	110*	-2	-27	110*	50	28	37*
COc1ccc(S(=O)(=O)Nc2ccc3c(c2)CC(=O)N([C@@H](C)CO)C[C@@H](C)[C@H](CN(C)Cc2ccc4c(c2)OCO4)O3)cc1	0	113*	0	-23	109*	85	19	23
Cn1cnc(S(=O)(=O)N[C@H]2CC[C@@H](CC(=O)Nc3ccccc3)O[C@H]2CO)c1	0	x	-1	x	x	x	x	x
CN(C)CC#Cc1ccc([C@H]2[C@@H](CO)N3CCCCN(C(=O)Nc4ccc(F)cc4)C[C@H]23)cc1	x	53	2	-47	x	x	x	x
COc1ccc(NC(=O)N(C)C[C@@H]2Oc3ncc(C#C[C@H](C)O)cc3C(=O)N([C@H](C)CO)C[C@@H]2C)cc1	x	49	-1	33	x	x	x	x
C[C@@H]1CN([C@@H](C)CO)S(=O)(=O)c2ccc(-c3cccnc3)cc2O[C@@H]1CN(C)C	-2	u	1	24	97*	92	8	10
Cc1cc(C(=O)Nc2cccc3c2O[C@@H](CN(C)Cc2ccc(C(=O)O)cc2)[C@@H](C)CN([C@@H](C)CO)C3=O)n(C)n1	-1	x	-1	-7	x	x	x	x
C/C=C/c1ccc2c(c1)O[C@@H](CN(C)C(=O)Nc1ccc(C(F)(F)F)cc1)[C@@H](C)CN([C@H](C)CO)S2(=O)=O	0	110*	0	-29	101*	81	59*	52*
C[C@@H]1CN([C@@H](C)CO)S(=O)(=O)c2ccc(C#CCC3CCCC3)cc2O[C@@H]1CN(C)C(=O)c1cnccn1	0	51	-3	-38	x	x	x	x
CN(C)CC#Cc1ccc([C@@H]2[C@H](CO)N3CCCCN(C(=O)Nc4cc(F)ccc4F)C[C@@H]23)cc1	x	u	4	-39	93	73	9	98*
COc1ccccc1S(=O)(=O)N(C)C[C@@H]1Oc2cc(C#CCC(C)C)ccc2S(=O)(=O)N([C@@H](C)CO)C[C@@H]1C	1	u	6	-87*	103*	107*	-3	56*
C[C@H](CO)N1C[C@H](C)[C@H](CN(C)S(=O)(=O)c2cccs2)Oc2ccc(NC(=O)Cn3cnnn3)cc2CC1=O	-1	11	-1	-12	x	x	x	x
COc1cccc(-c2ccc3c(c2)O[C@H](CN(C)C(=O)C2CCCCC2)[C@H](C)CN([C@H](C)CO)S3(=O)=O)c1	x	115*	0	-18	106*	98*	44*	87*
C[C@H](CO)N1C[C@H](C)[C@@H](CN(C)Cc2ccncc2)Oc2ncc(-c3cccc(C#N)c3)cc2C1=O	x	3	0	7	x	x	x	x
C[C@@H]1CN([C@@H](C)CO)S(=O)(=O)c2ccc(-c3ccccc3)cc2O[C@H]1CN(C)S(=O)(=O)c1ccccc1F	0	124*	-1	-84*	99*	105*	56*	66*
COc1ccccc1CNC(=O)C[C@@H]1CC[C@@H]2[C@H](COC[C@H](O)CN2Cc2ccccc2)O1	x	x	-2	-19	x	x	x	x
C[C@H]1CN([C@@H](C)CO)S(=O)(=O)c2ccc(-c3ccc(F)cc3)cc2O[C@H]1CN(C)C(=O)C1CCCCC1	0	112*	-1	-49	96*	57	21	101*
C[C@H]1CN([C@@H](C)CO)C(=O)c2cc(C3=CCCC3)cnc2O[C@H]1CN(C)C(=O)c1ccc2c(c1)OCO2	1	x	-2	1	x	x	x	x
SMILES	IDH1 R132H inh	T cruzi growth-1	KDM4C inh	Pf Dd2 growth	T cruzi growth-2	T cruzi growth-3	3T3 cytotox	NIH3T3 tox 2
C[C@@H]1CN([C@@H](C)CO)C(=O)Cc2cc(NS(=O)(=O)c3ccc(F)cc3)ccc2O[C@H]1CN(C)CC1CCCCC1	2	106*	2	-18	112*	54	6	103*
C[C@@H]1CCCCO[C@@H](CN(C)C)[C@@H](C)CN([C@H](C)CO)C(=O)c2cc(NC(=O)c3ccccc3)ccc2O1	1	77	-1	25	x	x	x	x
C[C@H](CO)N1C[C@H](C)[C@H](CN(C)S(=O)(=O)c2ccccc2)Oc2ncc(/C=C/c3ccccc3)cc2C1=O	-2	113*!	-3	-49	u	78	13	71*
Cc1noc(C)c1NC(=O)Nc1ccc2c(c1)C(=O)N(C)[C@@H]1CC[C@H](CC(=O)N[C@@H]3CCN(Cc4ccccc4)C3)O[C@H]1CO2	x	36	2	-10	x	x	x	x
COc1ccccc1S(=O)(=O)N1CC[C@@H]2[C@H]1c1cc(-c3cccc(C#N)c3)ccc1N(C)[C@H]2CO	x	106*	-1	22	105*	63	u	33*
CC=Cc1ccc2n(c1=O)C[C@H]1[C@H](CO)[C@@H](C(=O)NC3CCCC3)N(Cc3nccs3)[C@@H]21 (mixture of isomers)	x	-41	3	9	x	x	x	x
O=C(Nc1cccc(F)c1)N1CCCCN2[C@@H](CO)[C@H](c3ccc(C#CC4CC4)cc3)[C@@H]2C1	x	u	0	-19	93	102*	105*	106*
C[C@@H]1CN([C@@H](C)CO)C(=O)c2cc(NC(=O)CCC(F)(F)F)ccc2O[C@@H](C)CCCCO[C@@H]1CN(C)S(=O)(=O)c1cccs1	1	39	1	-63	x	x	x	x
C[C@H]1CN([C@@H](C)CO)S(=O)(=O)c2ccc(C#CC3CC3)cc2O[C@@H]1CN(C)C(=O)Cc1ccncc1	x	96*	1	-50	104*	74	-30	-17
